For 17 compounds, Concentration results are on record in ChEMBL document CHEMBL1123232, “Acyl, N-protected alpha-aminoacyl, and peptidyl derivatives as prodrug forms of the alcohol deterrent agent cyanamide” (J Med Chem, 1986).

What all share (assay type): functional, organism-based
Assay [1] has as its system Rattus norvegicus. Kind of assay: (§1) Tested for effect on ethanol derived blood Ach levels in rats at 1.0 mmol/kg. The method, boiled down: (§2)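 Fasted male Sprague-Dawley rats (185-225 g) received a single 1.0 mmol/kg ip dose at zero time, in saline or in 2% aqueous CMC if water-insoluble. Ethanol (2.0 g/kg, ip) was given at 2 or 15 h. Blood from open-chest cardiac puncture 1 h later went into 5 mM sodium azide. Headspace GC in duplicate against an AcH standard curve. Four rats per protocol; mean ± SE.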

Assay [2] concerns Rattus norvegicus. The description is as §1. The method, boiled down:
as §2
This is another data set of the same source.

Assay [3] has as its system Rattus norvegicus. Description: Compound was tested for effect on ethanol derived blood Ach levels in rats at administration (pro drug administration of 1.0 mmol/kg) ip. The gist of the method:
as §2

In assay [4] the test system is Rattus norvegicus. Kind of assay: Compound was tested for effect on ethanol derived blood Ach levels in rats at the administrations (pro drug administration of 1.0 mmol/kg) oral(po). The method, boiled down: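 A single 1.0 mmol/kg dose was given by stomach tube at zero time to fasted male Sprague-Dawley rats (185-225 g). Ethanol (2.0 g/kg, ip) was given 1 h before sacrifice: blood sampled at 4 h, or over 48 h with ethanol at 1, 4, 11, 23, 35 and 47 h, two rats per time. Cardiac blood went into sodium azide; AcH was measured by headspace GC in duplicate.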

On to `N#CNC(=O)C12CC3CC(CC(C3)C1)C2`, for which the figures for the Concentration in assay [1] and in assay [2] were 75 µM and 1250 µM, respectively.
In the case of `CCCC(=O)NC#N`, the Concentration in assay [1] was found to be 250 µM; in assay [2], 1750 µM.
As for `CC(C)C[C@H](NC(=O)c1ccccc1)C(=O)NC#N`, the Concentration is 300 µM in assay [1] and 1000 µM in assay [2].
Take `N#CNC(=O)CNC(=O)c1ccccc1`: the Concentration is 200 µM in assay [1] and 400 µM in assay [2].
`CC(C)C[C@H](NC(=O)[C@@H]1CCC(=O)N1)C(=O)NC#N`: the figures for the Concentration in assay [1] and in assay [2] were 25 µM and 200 µM, respectively.
As for `N#CNC(=O)[C@H](Cc1ccccc1)NC(=O)[C@@H]1CCC(=O)N1`, the Concentration is 150 µM in assay [1] and 1150 µM in assay [2].
For the compound `N#CNC(=O)c1ccccc1`, the Concentration in assay [1] came out at 100 µM; in assay [2], 300 µM.
For `N#CNC(=O)Cc1ccccc1` the same measures were 1300 µM and 1250 µM.
For `CC(C)C[C@H](NC(=O)CNC(=O)OCc1ccccc1)C(=O)NC#N`, the Concentration worked out at 35 µM in assay [1] and 1050 µM in assay [2].
`N#CNC(=O)OCc1ccccc1`: the Concentration in assay [1] came to 50 µM; in assay [2], 1200 µM.
For `N#CN`, the figures for the Concentration in assay [1] and in assay [2] were 225 µM and 1050 µM, respectively.
For the compound `CC(=O)NC#N`, the Concentration in assay [3] was 400 µM; in assay [4], 350 µM; in assay [1], 50 µM; in assay [2] it was 250 µM.
As to `N#CNC(=O)C1CCC(=O)N1C(=O)OCc1ccccc1` (stereo not given), the Concentration in assay [1] is 35 µM; in assay [2], 175 µM.
In the case of `CCCCCCCCCCCCCCCC(=O)NC#N`, the Concentration was found to be 1150 µM in assay [3], 1300 µM in assay [4], 1100 µM in assay [1] and 1600 µM in assay [2].
Turning to `CC(C)(C)C(=O)NC#N`, the Concentration stood at 200 µM in assay [1] and 1200 µM in assay [2].
With `N#CNC(=O)CNC(=O)OCc1ccccc1`, the Concentration worked out at 850 µM in assay [3], 125 µM in assay [4], 35 µM in assay [1] and 900 µM in assay [2].
For `CCCCCCCCCCCCCCCCCC(=O)NC#N`, the Concentration came to 600 µM in assay [1] and 1300 µM in assay [2].
